Measurements from PubChem BioAssay AID720702 (The Scripps Research Institute Molecular Screening Center, 2013).
The campaign covered roughly 370,000 compounds. About 1,200 (0.32%) were called active.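 The calls were made as follows: active = inhibition above the mean of all tested compounds plus 3 SD, set per campaign (cut at about 25% in these data); inactive = the rest.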 Many of the other results were omitted from the sample, so actives are more common in it than they were.

molecular target: Tyrosyl-DNA phosphodiesterase 2 (Homo sapiens) (UniProt O95551); test: blockers of TDP2 phosphodiesterase activity – biochemical, epi absorbance, recombinant enzyme, primary screen (AID 720702); conditions: recombinant TDP2, T5PNP hydrolysis, p-nitrophenol absorbance 415 nm; at 12.8 µM; hits give high values;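 also: 0% = DMSO with enzyme and 100% = buffer with substrate but no TDP2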
Procedure, shortened: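 System – recombinant human TDP2 · Quantity – TDP2 enzyme at 120 nM final · Doses – single concentration, 12.8 µM nominal, with 1% DMSO · Incubation – 2 h at 37 °C · Measured by – epi absorbance of p-nitrophenol freed from T5PNP by hydrolysis · Read-out – % inhibition relative to enzyme-containing and enzyme-free wells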

Sequence of Tyrosyl-DNA phosphodiesterase 2 (Homo sapiens) (O95551 whole entry, looked up): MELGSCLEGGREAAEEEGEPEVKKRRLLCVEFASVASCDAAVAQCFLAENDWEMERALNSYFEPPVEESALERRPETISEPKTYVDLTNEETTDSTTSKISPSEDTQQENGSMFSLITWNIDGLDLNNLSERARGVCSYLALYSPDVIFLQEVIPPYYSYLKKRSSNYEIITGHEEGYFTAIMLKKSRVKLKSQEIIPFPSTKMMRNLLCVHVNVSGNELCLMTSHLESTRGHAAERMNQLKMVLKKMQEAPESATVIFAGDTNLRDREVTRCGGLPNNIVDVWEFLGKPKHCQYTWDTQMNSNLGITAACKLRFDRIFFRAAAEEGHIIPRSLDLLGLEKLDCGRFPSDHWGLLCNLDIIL

inhibition, active:
CCOC(=O)c1ccc(Nc2cc3ccccc3c(=O)[nH]2)cc1 44.6%
COc1cc(NC(=O)COC(=O)c2ccc([N+](=O)[O-])s2)cc(OC)c1OC 31.6%
CCOC(=O)c1ccc(NC2Nc3cc(C)nn3S2)cc1 (stereo not drawn) 26.6%
O=C(COC(=O)Cc1c[nH]c2ccccc12)NCCc1ccccc1 24.9%
Cc1ccccc1Cn1c2ccccc2c2cnn(CC(=O)NCc3ccco3)c(=O)c21 24.5%
O=Cc1cn(-c2ccccc2)nc1-c1ccccn1 31.4%
CC1=NN(c2ccc(Cl)c(C(=O)O)c2)C(=O)/C1=C/c1ccc(-c2ccccc2[N+](=O)[O-])o1 36.1%
CC(C)Cn1c(N)c(C(=O)NCc2cccs2)c2nc3ccccc3nc21 62.4%
CCN(CC)CCCC(C)n1c2nc(=O)[nH]c(=O)c-2nc2cc(Cl)ccc21 (stereo not drawn) 24.6%

inhibition, inactive:
O=C(Cn1cnc2ccccc2c1=O)NNC(=O)c1ccccc1F 4.65%
COc1ccc(C2Nc3ccccc3C(=O)N2Cc2cccs2)cc1COc1c(C)cccc1C (stereo not drawn) -6.88%
CC1=C(C(=O)N(C(C)C)C(C)C)CC(CC(=O)NCCCCc2ccccc2)C(=O)N1CCC1=CCCCC1 (stereo not drawn) -5.04%
CCCCNC(=O)C(C)N(CCN(C)C)C(=O)CCCCCN1C(=O)NC(c2ccc(Cl)cc2)C(C(=O)OCc2ccccc2)=C1C (stereo not drawn) -0.25%
C/C(=N/O)c1ccc(N2C(=O)C3C4C=CC(C3C2=O)C2C3C(=O)N(c5ccc(/C(C)=N/O)cc5)C(=O)C3C42)cc1 (stereo not drawn) -7.03%
COC(CNC(=O)[C@H](Cc1ccccc1)NC1(C(=O)NC2CCCCC2)CCCCC1)OC -1.87%
O=C(NCc1ccccc1Cl)C1CCC(CNc2c(N3CCCCC3)c(=O)c2=O)CC1 (stereo not drawn) 1.69%
COc1ccccc1C(=O)CSc1nnc(-c2ccccn2)n1-c1ccccc1 -12.9%
COc1ccc(N2CCN(CCNS(=O)(=O)c3ccc(Cl)s3)CC2)cc1 -1.58%
NC(=O)c1ccsc1NC(=O)COC(=O)COc1ccc(C=O)cc1 2.52%
COC(=O)[C@H](C(C)C)N(CCCc1cn(Cc2ccccc2)nn1)S(=O)(=O)c1ccc(F)cc1Br -3.1%
c1coc(CCNc2ncnc3ccc(-c4ccc5c(c4)OCO5)cc23)c1 0.8%
CCCCNC(=O)C[C@@H]1C(=O)N(CCc2ccc(Cl)cc2)C2=CCCC[C@]21C(=O)OCC 8.61%
COc1ccccc1CCn1cnc(-c2ccccc2)c1C(C)C -1.89%
Cc1ccc(-n2c(COc3ccccc3)nnc2SCC(=O)Nc2ccc3c(c2)OCCO3)cc1 -5.97%
CCOC(=O)N1CCC(C(N)=O)CC1 4.66%
CCCCCc1ccc(-c2ccc(OCC)cc2)nc1 -8.17%
COc1ccccc1/C=N/N1CCN(Cc2ccccc2Cl)CC1 -9.24%
O=C(c1ccccc1)c1ccc(-c2ccccc2C(=O)NC2CCCCN(Cc3ccc(Cl)cc3)C2=O)cc1 (stereo not drawn) 15.2%
CCOC(=O)C1=C(C)c2ccccc2OC1C(=O)OCC (stereo not drawn) -3.4%
Cc1cccc(C(=O)OCC(=O)Nc2sccc2C(N)=O)c1C -12.7%
Cc1ccc(NC(=O)Cc2nnc(SCC(=O)Nc3nncs3)n2C)cc1 9.72%
COc1ccc(S(=O)(=O)N2CCOCC2)c(C)c1C 0.48%
COC(=O)[C@@]12CCCCC3=C1N(CCC3)C(=O)[C@H]2CC(=O)NCc1cccc2ccccc12 15.1%
Cc1cc(C)c(S(=O)(=O)c2ccc(F)cc2C)c(=O)[nH]1 8.26%
COc1cccc(NC(=O)C2C(c3ccccc3)C2(Cl)Cl)c1 (stereo not drawn) 0.37%
CC1CN(CCOc2ccccc2[N+](=O)[O-])CC(C)O1 (stereo not drawn) 14%
CN(C)C(=O)N1CCN(C(=O)[C@@H](Cc2ccccc2)NC(=O)[C@H]2O[C@@H](n3ccc(N)nc3=O)[C@H](O)[C@@H]2O)CC1 8.58%
CCCCNC(=O)C[C@H]1C[C@@]2(C(=O)OC)C(=C[C@H](COCc3ccccc3)O[C@@H]2C)N(Cc2ccc(Cl)cc2Cl)C1=O -0.01%
COc1cccc(CNC(=O)C2CCCN(c3nc4ccccc4o3)C2)c1OC (stereo not drawn) -1.52%
COc1ccccc1C1CC(=O)n2c(nc(-c3ccccc3)c2-c2ccccc2)S1 (stereo not drawn) -1.89%
COC(=O)CC1CCc2cc(C)cc(C(CC(C)C)NC(=O)[C@H](CC(C)C)NC(=O)OCc3ccccc3)c2O1 (stereo partly drawn) -0.76%
CCOC(=O)c1c(C)oc(C)c(C(=O)OCC)c1=O -25%
CCOC(=O)c1cccc(NC(=O)CN(C)S(=O)(=O)c2ccc(-c3cocn3)s2)c1 -8.94%
